The sample as a whole holds a higher share of hits than the screen did.
Lung fibro prol: antiproliferative effect on LL 47 fibroblasts – human, LL 47 cells, CellTiter-Glo luminescence, primary screen; viability, % at 10 µM; LL 47 human lung fibroblast viability, ATP luminescence; stronger effect = lower value; 85,000 compounds, 1.1% hits;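 active = viability at or below 50% in the single dose screen; inactive = viability above 50%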;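 note: compound exposure lasted 72 h before the ATP readout; 100% = median luminescence of untreated cell-only wells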
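Times – overnight cell rest, 72 h compound treatment at 37 °C · Test system – human lung fibroblast line LL 47, low passage · Amount – 1,150 cells in each well · Controls – cell-only wells, no compound · Doses – 0.1% DMSO in all compound wells · Measured by – CellTiter-Glo luminescence · Buffer or medium – IMEM plus 15% FBS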
bCat KO growth: primary screen for growth suppressors in beta-catenin knockout HCT116 cells (colon tumor, human) | HCT116 beta-catenin knockout viability, CellTiter-Glo, 60 h; stronger effect = lower value | 140,000 compounds, 1.5% hits | viability, % at 10 µM | AID 818, 2007;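 active = viability at or under a set limit, the compound median less 4 SD, cut at about 6% in these data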;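 note: 0% = Hyamine 1622 control at 20 µM and 100% = untreated cell control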
HCT116 PTEN-null: growth suppression of PTEN-null HCT116, primary screen, cell-based, CellTiter-Glo; HCT116 PTEN-null viability, 60 h; stronger effect = lower value; AID 827, 2007; viability, % at 10 µM; 140,000 compounds, 1.2% hits;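 active = viability at or below a set limit, 4 SD under the median of all tested compounds, cut at about 3.7% in these data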;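 note: PTEN knockout HCT116 line with beta catenin targeted HCT116 as companion control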
Phagocyt inh: inhibitors of macrophage phagocytosis, primary screen, imaging, J774A.1 cells, IgG beads. inhibition, % at 5 µM. 110,000 compounds, 0.07% hits. J774A.1 macrophage IgG-bead phagocytosis;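 active = inhibition above the mean of the plate negative controls plus 5 SD, cut at about 13% in these data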;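 note: phagocytic index as fraction of beads internalized from green versus red external bead signal; plate controls were DMSO negative control for no effect and cytochalasin-D positive control for full effect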
HUVEC prolif 384: inhibitors of HUVEC proliferation, primary screen, cell-based, 384-well | AID 648, 2007 | 86,000 compounds, 1.1% hits | CellTiter-Glo luminescence, 72 h; stronger effect = lower value | viability, % at 10 µM (by protocol);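 active = viability at or below 30%; inactive = viability above 30%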;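 note: 100% = median luminescence of DMSO-only cell control wells on each plate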
H69AR inhibit: proliferation blockers of H69AR lung cancer cells, primary screen, cell-based, human, 86K library | H69AR lung tumor viability, ATP luminescence, 72 h; stronger effect = lower value | AID 598, 2007 | viability, % at 10 µM | 85,000 compounds, 6% hits;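 active = viability at or below 40%; inactive = viability above 40%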;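 note: multidrug resistant small cell line overexpressing MRP-1 efflux transporter; 100% = mean luminescence of untreated control wells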
* marks the source's active call; other numbers are inactive results.

What do the screens show for `CCSc1ccccc1C(=O)NCc1ccc2c(c1)OCO2`?
bCat KO growth: 96; HCT116 PTEN-null: 105; Phagocyt inh: 1

Results for O=C(NCc1ccc(Cl)cc1Cl)C1CCN(S(=O)(=O)c2ccc3c(c2)OCCCO3)CC1 ?
bCat KO growth: 89; HCT116 PTEN-null: 84; Phagocyt inh: 1

How did O=C(Nc1cccnc1)c1ccc(COc2ccccc2Br)o1 do in these assays?
Lung fibro prol: 59; bCat KO growth: 26; HCT116 PTEN-null: 27; HUVEC prolif 384: 24*; H69AR inhibit: 44

What do the screens show for `O=C(NCCCN1CCOCC1)c1ccc(Sc2cccc(Cl)c2)c([N+](=O)[O-])c1`?
bCat KO growth: 81; HCT116 PTEN-null: 66; Phagocyt inh: -11

What do the screens show for `CN1CCN(C2=C(Cl)C(=O)N(C3CCCCC3)C2=O)CC1`?
Lung fibro prol: 92; bCat KO growth: 80; HCT116 PTEN-null: 85; Phagocyt inh: -2; HUVEC prolif 384: 60; H69AR inhibit: 45

How did CCOC(=O)c1csc(NC(=O)CSc2nnnn2-c2ccc(OC)cc2)n1 do in these assays?
bCat KO growth: 78; HCT116 PTEN-null: 79; Phagocyt inh: 2

What do the screens show for `COc1cccc(-c2ccc(C#N)c(SCC(=O)NCCc3cccc(Cl)c3)n2)c1`?
bCat KO growth: 71; HCT116 PTEN-null: 73

What do the screens show for `Cc1ccc(-c2noc(CSc3nnc(Cc4ccccc4)n3-c3cccc(C)c3)n2)cc1`?
Lung fibro prol: 104; bCat KO growth: 66; HCT116 PTEN-null: 66; Phagocyt inh: -3; HUVEC prolif 384: 89; H69AR inhibit: 20*

What do the screens show for `O=C(Nc1ccc(-c2nc3ccccc3o2)cc1)c1cc(-n2cnnc2)ccc1Cl`?
Lung fibro prol: 109; bCat KO growth: 41; HCT116 PTEN-null: 41; HUVEC prolif 384: 72; H69AR inhibit: 74

How did COc1ccc(-c2n[nH]c(C)c2-c2cnn(-c3ccccc3)c2)c(O)c1 do in these assays?
Lung fibro prol: 98; bCat KO growth: 86; HCT116 PTEN-null: 87; HUVEC prolif 384: 90; H69AR inhibit: 66

Results for CC1(C(=O)N(c2ccccc2)C(C(=O)NC2CCCC2)c2ccccn2)CC(=O)N=C2C=CC=CN21 (centres undefined) ?
Lung fibro prol: 101; bCat KO growth: 103; HCT116 PTEN-null: 98; HUVEC prolif 384: 103; H69AR inhibit: 90

Results for COc1ccc(N(C(=O)CS(=O)CC(=O)Nc2ccc(F)cc2)C(C(=O)NC2CCCCC2)c2cccs2)cc1 (centres undefined) ?
bCat KO growth: 92; HCT116 PTEN-null: 72; Phagocyt inh: -3

What do the screens show for `CCOC(=O)c1[nH]c(C)c(C(=O)c2cc(F)ccc2F)c1C`?
Lung fibro prol: 57; bCat KO growth: 14; HCT116 PTEN-null: 13; Phagocyt inh: 0; HUVEC prolif 384: 50; H69AR inhibit: 30*

How did CCOc1ccc2nc(NC(=O)CN3CCC(n4nnc5cc(F)ccc54)CC3)sc2c1 do in these assays?
Lung fibro prol: 89; bCat KO growth: 10; HCT116 PTEN-null: 12; Phagocyt inh: -1; HUVEC prolif 384: 9.2*; H69AR inhibit: 41

How did CSc1n[nH]c(NCc2ccc(C)cc2)n1 do in these assays?
Lung fibro prol: 94; bCat KO growth: 97; HCT116 PTEN-null: 100; HUVEC prolif 384: 92; H69AR inhibit: 94

Results for CC1=NNC(=O)/C1=C\c1cn(-c2ccccc2)nc1-c1cccs1 ?
bCat KO growth: 1.6*; HCT116 PTEN-null: 1.5*; Phagocyt inh: 4

What do the screens show for `Cn1c(-c2ccc(F)cc2)cnc1NCc1ccccc1`?
Lung fibro prol: 93; bCat KO growth: 73; HCT116 PTEN-null: 80; Phagocyt inh: 1; HUVEC prolif 384: 94; H69AR inhibit: 74

Results for CCCCC1C(C#N)=C(C)NC2=C1C(=O)CC(C)(C)C2 (centres undefined) ?
Lung fibro prol: 93; bCat KO growth: 91; HCT116 PTEN-null: 93; Phagocyt inh: 1; HUVEC prolif 384: 88; H69AR inhibit: 40

How did Cn1c2c(c(=O)n(C)c1=O)C(C(F)(F)F)(C(F)(F)F)N=C(c1ccc(Cl)cc1)N2 do in these assays?
bCat KO growth: 3.0*; HCT116 PTEN-null: 4

Results for Cc1ccc(SCCCCN2CCNCC2)cc1 ?
bCat KO growth: 84; HCT116 PTEN-null: 83; Phagocyt inh: 0

Results for Cc1ccc(NC(=O)C2CC(=O)N/C(=N/N=C/c3ccco3)S2)cc1C (centres undefined) ?
bCat KO growth: 96; HCT116 PTEN-null: 70; Phagocyt inh: -11

How did Cc1cc(NC(=O)c2ccccc2F)n(-c2nc3ccccc3[nH]2)n1 do in these assays?
Lung fibro prol: 70; bCat KO growth: 74; HCT116 PTEN-null: 71; Phagocyt inh: -1; HUVEC prolif 384: 92; H69AR inhibit: 41

How did COc1cc(C(=O)Oc2ccccc2/C=N/NC(=O)c2ccc(C)c(Cl)c2)cc(OC)c1OC do in these assays?
bCat KO growth: 5.2*; HCT116 PTEN-null: 2.7*; Phagocyt inh: -12

How did Cc1cc(C(=O)COC(=O)c2n[nH]c3ccccc23)c(C)n1C do in these assays?
Lung fibro prol: 90; bCat KO growth: 76; HCT116 PTEN-null: 76; Phagocyt inh: -1; HUVEC prolif 384: 89; H69AR inhibit: 89

What do the screens show for `CC(C)CC(=O)/C=C/n1c(=S)oc2ccccc21`?
bCat KO growth: 3.8*; HCT116 PTEN-null: 2.4*; Phagocyt inh: -6

How did COc1ccc(C(=O)n2c(-c3ccco3)nc3ccccc32)cc1 do in these assays?
Lung fibro prol: 65; bCat KO growth: 14; HCT116 PTEN-null: 20; HUVEC prolif 384: 53; H69AR inhibit: 24*

Results for NC(=O)c1cc(Br)cc2c3c([nH]c12)CCCC3 ?
Lung fibro prol: 87; bCat KO growth: 51; HCT116 PTEN-null: 45; Phagocyt inh: 0; HUVEC prolif 384: 42; H69AR inhibit: 18*

How did COc1cccc(C2=NOC(C(=O)Nc3cc(C)nn3-c3ccccc3)C2)c1OC (centres undefined) do in these assays?
Lung fibro prol: 90; bCat KO growth: 57; HCT116 PTEN-null: 53; Phagocyt inh: 1; HUVEC prolif 384: 75; H69AR inhibit: 32*

Results for N=c1n(CCN2CCOCC2)c2ccccc2n1CC(=O)c1ccc(Cl)c(Cl)c1 ?
Lung fibro prol: 82; bCat KO growth: 63; HCT116 PTEN-null: 66; Phagocyt inh: 1; HUVEC prolif 384: 70; H69AR inhibit: 0.9*

Compound activity deposited in PubChem by several laboratories.
